These results are taken from ChEMBL document CHEMBL1933027, “Time-dependent botulinum neurotoxin serotype A metalloprotease inhibitors” (Bioorg Med Chem, 2011).

Broadly, the IC50 is the concentration that inhibits the measured activity by half. Higher therefore signals a need for much substance. Usually inhibition stands for the share of the control response that was lost under treatment. Low readings indicate little suppression, high ones strong suppression. As usually defined, the Ki is a measure of affinity in units of concentration, obtained from inhibition or displacement.

Peptide text beside a SMILES is read from it. * marks the point of attachment. X1 = O=C(C(S)Cc1ccccc1)*

Assay [1] has as its target T1, Botulinum neurotoxin type A (Clostridium botulinum, UniProt P0DPI0). In words: Inhibition of Clostridium botulinum BoNT/A light chain-mediated SNAP-25 substrate cleavage after 40 mins by FRET assay. Put shortly: (§1)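 Recombinant BoNT/A LC at 2 nM was incubated with 20 μM SNAP-25 peptide (AA 187–203, DnpK/daciaC-labelled) for 40 min at 37 °C. Cleaved-substrate fluorescence was read at 485 nm with excitation at 398 nm. IC50 is the compound concentration giving 50% inhibition, averaged over two experiments.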

For a further assay, the target named is T2, Lethal factor (Bacillus anthracis, UniProt P15917).
T2 sequence (P15917 whole entry): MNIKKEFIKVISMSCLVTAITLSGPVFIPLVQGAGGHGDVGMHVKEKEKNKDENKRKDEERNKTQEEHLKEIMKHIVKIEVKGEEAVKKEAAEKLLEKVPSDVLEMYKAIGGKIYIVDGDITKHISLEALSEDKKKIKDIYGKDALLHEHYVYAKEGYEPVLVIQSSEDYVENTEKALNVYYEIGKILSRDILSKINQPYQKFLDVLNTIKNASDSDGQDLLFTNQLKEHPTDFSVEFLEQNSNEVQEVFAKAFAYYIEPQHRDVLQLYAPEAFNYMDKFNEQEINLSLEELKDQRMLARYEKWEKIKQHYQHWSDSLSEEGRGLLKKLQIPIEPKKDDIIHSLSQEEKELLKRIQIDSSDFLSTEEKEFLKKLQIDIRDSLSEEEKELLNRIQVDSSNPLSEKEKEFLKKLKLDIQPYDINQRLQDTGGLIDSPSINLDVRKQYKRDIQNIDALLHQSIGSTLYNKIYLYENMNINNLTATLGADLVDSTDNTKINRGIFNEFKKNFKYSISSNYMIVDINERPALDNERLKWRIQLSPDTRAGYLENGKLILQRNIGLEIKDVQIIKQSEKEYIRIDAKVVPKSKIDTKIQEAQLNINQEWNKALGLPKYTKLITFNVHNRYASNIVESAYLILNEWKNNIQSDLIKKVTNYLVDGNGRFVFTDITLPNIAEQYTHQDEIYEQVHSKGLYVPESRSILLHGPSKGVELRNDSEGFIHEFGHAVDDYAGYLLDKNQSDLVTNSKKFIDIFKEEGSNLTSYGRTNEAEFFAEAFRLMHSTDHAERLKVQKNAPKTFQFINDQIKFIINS
Nature of the assay: Inhibition of Bacillus anthracis lethal factor using MCA-KKVYPYPME[dnp]Kamide peptide substrate after 30 mins by FRET assay.

The target of assay [2] is Botulinum neurotoxin type A (Clostridium botulinum) (UniProt P0DPI0). In words: Inhibition of clostridium botulinum BoNT/A-mediated SNAP-25 substrate cleavage in chicken neurons at 30 uM preincubated for 15 mins before substrate addition.
Assay [3] has as its target T3, Lethal factor (Bacillus anthracis) (UniProt P15917).
T3 sequence (whole entry): T2 sequence (P15917 whole entry)
Nature of the assay: Inhibition of Bacillus anthracis lethal factor using MCA-KKVYPYPME[dnp]Kamide peptide substrate at 100 uM after 30 mins by FRET assay.

The target of assay [4] is T1, Botulinum neurotoxin type A. Nature of the assay: Inhibition of Clostridium botulinum botulinum neurotoxin type A light chain. Put shortly: as §1

T1 sequence (P0DPI0 2-448 limits assumed): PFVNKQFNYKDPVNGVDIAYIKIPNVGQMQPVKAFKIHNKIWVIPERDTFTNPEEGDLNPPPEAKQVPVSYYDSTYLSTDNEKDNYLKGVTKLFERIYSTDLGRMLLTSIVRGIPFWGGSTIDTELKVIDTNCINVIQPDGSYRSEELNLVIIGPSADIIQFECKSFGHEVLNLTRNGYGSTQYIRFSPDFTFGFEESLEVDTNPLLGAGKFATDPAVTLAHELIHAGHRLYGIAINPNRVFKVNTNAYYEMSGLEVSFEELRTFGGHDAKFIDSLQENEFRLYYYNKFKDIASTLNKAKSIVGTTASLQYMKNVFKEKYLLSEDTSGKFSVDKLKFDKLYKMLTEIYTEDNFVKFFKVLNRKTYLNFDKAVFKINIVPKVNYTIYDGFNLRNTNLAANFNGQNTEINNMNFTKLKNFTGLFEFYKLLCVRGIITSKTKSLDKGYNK
Sequence of Botulinum neurotoxin type A (Clostridium botulinum) (P0DPI0 2-448 limits assumed): as above

Take `Cn1c(/C(C#N)=C/c2ccc(-c3cccs3)s2)[n+](C)c2ccccc21`: the half-maximal inhibitory concentration (IC50) in assay [1] was above 100 µM.

Take `N#C/C(=C\c1ccc(-c2cccs2)s1)c1cc2ccccc2[nH]1`: the IC50 (in assay [1]; on Lethal factor) was above 100 µM throughout.

In the case of `N#C/C(=C\c1c[nH]c2c1ccc1ccccc12)c1nc2ccccc2[nH]1`, the IC50 (in assay [1]; against Lethal factor) was above 100 µM in each case.

Take `N#C/C(=C\c1cc(-c2ccccc2)cnc1Cl)c1nc2ccccc2[nH]1`: the IC50 (in assay [1]; at Lethal factor) was above 100 µM throughout.

Consider `Cc1cc(/C=C(\C#N)c2nc3ccccc3[nH]2)sc1C`, for which the IC50 (in assay [1]; against Lethal factor) was above 100 µM in each case.

Turning to `N#C/C(=C\c1cccs1)c1nc2ccccc2[nH]1`, the IC50 (in assay [1]; at Lethal factor) was above 100 µM each time.

As for `N=C(N)c1ccc(Oc2ccc(-c3cc4ccc(C(=N)N)cc4[nH]3)cc2)cc1`, in assay [2], the inhibition is 42%.

Regarding `N#C/C(=C\c1ccc(-c2ccco2)s1)c1nc2ccccc2[nH]1`, the results for the half-maximal inhibitory concentration (IC50) (in assay [1]; at Lethal factor) were 59 µM and above 100 µM, respectively.

`N#C/C(=C\c1c[nH]c2ccc(Br)cc12)c1nc2ccccc2[nH]1`: in assay [3], the inhibition worked out at 60%. In assay [1], this compound had an IC50 above 100 µM.

Turning to `COc1ccc(/C=C(\C#N)c2nc3ccccc3[nH]2)cc1OC`, the half-inhibitory concentration (IC50) (in assay [1]; at Lethal factor) was above 100 µM each time.

Regarding `COc1cc(/C=C(\C#N)c2nc3ccccc3[nH]2)cc(Cl)c1O`, the IC50 in assay [1] is 59 µM; on Lethal factor it was above 100 µM.

For the compound `COc1ccc(/C=C(\C#N)c2nc3ccccc3[nH]2)cc1Cl`, the IC50 (in assay [1]; against Lethal factor) was above 100 µM each time.

Take `Cc1ccc(/C=C(\C#N)c2nc3ccccc3[nH]2)s1`: the IC50 (in assay [1]; against Lethal factor) was above 100 µM each time.

Turning to `CSCC[C@H](NC(=O)[C@H](CCCCN)NC(=O)[C@@H](NC(=O)[C@H](C)NC(=O)[C@H](CCCNC(=N)N)NC(=O)C(S)Cc1ccccc1)[C@@H](C)O)C(=O)N[C@@H](CC(C)C)C(=O)O` (stereo partly drawn) (X1-RATKML-OH), the affinity in assay [4], expressed as Ki, was 0.33 µM.

`COc1ccc(/C=C(\C#N)c2nc3ccccc3[nH]2)cc1F`: the IC50 (in assay [1]; at Lethal factor) was above 100 µM throughout.

As to `N#C/C(=C\c1ccc(-c2ccccc2)cc1)c1nc2ccccc2[nH]1`, the values for the half-inhibitory concentration (IC50) (in assay [1]; against Lethal factor) were 86 µM and above 100 µM, respectively.

`Cc1c(/C=C(\C#N)c2nc3ccccc3[nH]2)sc2ccccc12`: the IC50 (in assay [1]; on Lethal factor) was above 100 µM throughout.

With `N#C/C(=C\c1ccc(-c2cccs2)s1)c1nc2ccccc2s1`, the IC50 (in assay [1]; on Lethal factor) was above 100 µM throughout.

For `N#C/C(=C\c1ccc(-c2cccs2)s1)c1ccc2ccccc2n1`, the IC50 (in assay [1]; at Lethal factor) was above 100 µM each time.

With `N#C/C(=C\c1ccc(-c2cccs2)s1)c1nc2ccccc2o1`, the concentration for half-maximal inhibition (IC50) in assay [1] is above 100 µM.

With `N#C/C(=C\c1ccc(-c2cccs2)o1)c1nc2ccccc2[nH]1`, the IC50 (in assay [1]; on Lethal factor) was above 100 µM in each case.

Take `N#C/C(=C\c1c(Cl)ncnc1Cl)c1nc2ccccc2[nH]1`: on Lethal factor, the half-inhibitory concentration (IC50) was above 100 µM.

Regarding `COc1ccc(/C=C(\C#N)c2nc3ccccc3[nH]2)cc1Br`, the IC50 (in assay [1]; against Lethal factor) was above 100 µM throughout.

For the compound `N#C/C(=C\c1c[nH]c2cccc([N+](=O)[O-])c12)c1nc2ccccc2[nH]1`, the IC50 (in assay [1]; on Lethal factor) was above 100 µM in each case.
